This note sets out measurements from ChEMBL document CHEMBL2331482, “Synthesis of some new 2-(3-pyridyl)-4,5-disubstituted thiazoles as potent antimicrobial agents” (2013).

≈ marks a conversion by molar mass, not a printed value. Calls of active or inactive are those of the source. The rule behind the calls is not given here.

Common to all, as to format: functional
The test system of one assay is Neisseria gonorrhoeae. In words: Antibacterial activity against Neisseria gonorrhoeae RCMB 010076 assessed as growth inhibition after 24 hrs by twofold serial dilution method. In a few lines: (§1)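 Broth microdilution in Müller–Hinton broth, 96-well plates. Only compounds giving disc-diffusion zones >10 mm were tested. DMF stocks (1000 µg/mL) were diluted twofold to a final 500–0.007 µg/mL, with about 10^6 CFU/mL bacteria. Sealed plates ran 24 h at 37 °C in a humid chamber. MIC was the lowest concentration with no visible turbidity. DMF and uninoculated-medium controls were included.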

The test system of the next assay is Enterococcus faecalis. In words: Antibacterial activity against Enterococcus faecalis RCMB 010068 assessed as growth inhibition after 24 hrs by twofold serial dilution method. In short, it runs like this:
as §1

A further assay concerns Candida albicans. Put plainly: Antifungal activity against Candida albicans RCMB 05035 assessed as growth inhibition after 48 hrs by twofold serial dilution method. In short, it runs like this:
(§2)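 Fungi were tested by microdilution in Sabouraud liquid medium. Only compounds with disc-diffusion zones >10 mm went on to this test. DMF stocks (1000 µg/mL) were serially diluted twofold to 500–0.007 µg/mL. Sealed plates were held 48 h at 25 °C in a humid chamber. MIC was the lowest concentration without visible turbidity. DMF and uninoculated-medium controls ran in parallel.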

Another assay has as its system Staphylococcus aureus. Put plainly: Antibacterial activity against Staphylococcus aureus RCMB 010027 assessed as growth inhibition after 24 hrs by twofold serial dilution method. Particulars: RCMB 010027, 24 h. In a few lines:
as §1

A further assay has as its system Klebsiella pneumoniae. In words: Antibacterial activity against Klebsiella pneumoniae RCMB 010093 assessed as growth inhibition after 24 hrs by twofold serial dilution method. In short, it runs like this:
as §1

The subject of another assay is Talaromyces marneffei. In words: Antifungal activity against Penicillium marneffei RCMB 01267 assessed as growth inhibition after 48 hrs by twofold serial dilution method. In short, it runs like this: as §2
In assay [1] the test system is Staphylococcus epidermidis. Put plainly: Antibacterial activity against Staphylococcus epidermidis RCMB 010024 assessed as growth inhibition after 24 hrs by twofold serial dilution method. The settings on record: RCMB 010024, 24 h. In short, it runs like this: as §1
A further assay has as its system Bacillus subtilis. Put plainly: Antibacterial activity against Bacillus subtilis RCMB 010063 assessed as growth inhibition after 24 hrs by twofold serial dilution method. The settings on record: RCMB 010063, 24 h. In a few lines: as §1
The test system of another assay is Aspergillus clavatus. Put plainly: Antifungal activity against Aspergillus clavatus RCMB 02593 assessed as growth inhibition after 48 hrs by twofold serial dilution method. Particulars: RCMB 02593, 48 h. In a few lines:
as §2

A further assay relates to Streptococcus pyogenes. Put plainly: Antibacterial activity against Streptococcus pyogenes RCMB 010015 assessed as growth inhibition after 24 hrs by twofold serial dilution method. In a few lines: as §1
In a further assay the test system is Shigella flexneri. Put plainly: Antibacterial activity against Shigella flexneri RCMB 0100542 assessed as growth inhibition after 24 hrs by twofold serial dilution method. In a few lines: as §1
The subject of a further assay is Geotrichum candidum. In words: Antifungal activity against Geotricum candidum RCMB 05096 assessed as growth inhibition after 48 hrs by twofold serial dilution method. Particulars: RCMB 05096, 48 h. In short, it runs like this:
as §2

The test system of a further assay is Pseudomonas aeruginosa. In words: Antibacterial activity against Pseudomonas aeruginosa RCMB 010043 assessed as growth inhibition after 24 hrs by twofold serial dilution method. In a few lines: as §1
Assay [2] relates to Staphylococcus epidermidis. In words: Ratio of ampicillin MIC to compound MIC for Staphylococcus epidermidis RCMB 010024.
In a further assay the test system is Proteus vulgaris. Put plainly: Antibacterial activity against Proteus vulgaris RCMB 010085 assessed as growth inhibition after 24 hrs by twofold serial dilution method. In a few lines: as §1
A further assay has as its system Aspergillus fumigatus. In words: Antifungal activity against Aspergillus fumigatus RCMB 02564 assessed as growth inhibition after 48 hrs by twofold serial dilution method. Particulars: RCMB 02564, 48 h. In short, it runs like this: as §2

One may read the MIC as the lowest concentration found to suppress growth. With `CC(=O)c1sc(-c2cccnc2)nc1C`, the MIC in the assay with Neisseria gonorrhoeae (RCMB 010076, 24 h) was 15.6 µg/mL (≈ 71.6 µM); in the assay with Enterococcus faecalis (RCMB 010068, 24 h), 7.81 µg/mL (≈ 35.8 µM); in the assay on Candida albicans (RCMB 05035, 48 h), 7.81 µg/mL (≈ 35.8 µM); in the assay on Staphylococcus aureus, 0.24 µg/mL (≈ 1.1 µM); in the assay with Klebsiella pneumoniae (RCMB 010093, 24 h), 0.48 µg/mL (≈ 2.2 µM); in the assay on Talaromyces marneffei (RCMB 01267, 48 h) it was 3.9 µg/mL (≈ 17.9 µM). The MIC was 0.24 µg/mL (≈ 1.1 µM) in assay [1]; 0.06 µg/mL (≈ 0.275 µM) in the assay on Bacillus subtilis; 3.9 µg/mL (≈ 17.9 µM) in the assay with Aspergillus clavatus; 3.9 µg/mL (≈ 17.9 µM) with Streptococcus pyogenes (RCMB 010015, 24 h); 3.9 µg/mL (≈ 17.9 µM) in the assay on Shigella flexneri (RCMB 0100542, 24 h); 0.48 µg/mL (≈ 2.2 µM) with Geotrichum candidum. Besides, the MIC in the assay with Pseudomonas aeruginosa (RCMB 010043, 24 h) is 500 µg/mL (≈ 2290 µM); with Proteus vulgaris (RCMB 010085, 24 h), 3.9 µg/mL (≈ 17.9 µM); in the assay with Aspergillus fumigatus it was 1.95 µg/mL (≈ 8.93 µM). Moreover, the Ratio in assay [2] worked out at 2.
Turning to `Cc1nc(-c2cccnc2)sc1C(=O)/C=C/c1ccccc1[N+](=O)[O-]`, the MIC in the assay on Neisseria gonorrhoeae (RCMB 010076, 24 h) stood at 125 µg/mL (≈ 356 µM); in the assay with Enterococcus faecalis (RCMB 010068, 24 h), 62.5 µg/mL (≈ 178 µM); in the assay on Candida albicans (RCMB 05035, 48 h), 31.2 µg/mL (≈ 88.9 µM); in the assay with Staphylococcus aureus, 3.9 µg/mL (≈ 11.1 µM); in the assay with Klebsiella pneumoniae (RCMB 010093, 24 h) it was 0.97 µg/mL (≈ 2.76 µM); in the assay on Talaromyces marneffei (RCMB 01267, 48 h), 15.8 µg/mL (≈ 45.1 µM). For the same compound, the minimum inhibitory concentration (MIC) came to 0.97 µg/mL (≈ 2.76 µM) in assay [1]; 0.97 µg/mL (≈ 2.76 µM) in the assay with Bacillus subtilis; 31.2 µg/mL (≈ 88.9 µM) in the assay on Aspergillus clavatus; 62.5 µg/mL (≈ 178 µM) with Streptococcus pyogenes (RCMB 010015, 24 h); 7.81 µg/mL (≈ 22.2 µM) in the assay with Shigella flexneri (RCMB 0100542, 24 h); 7.81 µg/mL (≈ 22.2 µM) in the assay with Geotrichum candidum. In addition, the MIC in the assay on Pseudomonas aeruginosa (RCMB 010043, 24 h) came to 125 µg/mL (≈ 356 µM); with Proteus vulgaris (RCMB 010085, 24 h), 7.81 µg/mL (≈ 22.2 µM); with Aspergillus fumigatus, 7.81 µg/mL (≈ 22.2 µM).
As to `CC(=O)Nc1ccc(-c2csc(-c3cccnc3)n2)cc1`, the MIC result in the assay with Neisseria gonorrhoeae, in the assay with Enterococcus faecalis, with Candida albicans, with Klebsiella pneumoniae, in the assay on Talaromyces marneffei and in the assay with Streptococcus pyogenes was “inactive” each time. Besides, the MIC entry in the assay with Shigella flexneri, in the assay with Pseudomonas aeruginosa and in the assay with Proteus vulgaris was “inactive” in each case. For the same compound, the MIC in the assay on Staphylococcus aureus came to 3.9 µg/mL (≈ 13.2 µM); in assay [1] it was 1.95 µg/mL (≈ 6.6 µM); in the assay with Bacillus subtilis, 0.97 µg/mL (≈ 3.28 µM); in the assay on Aspergillus clavatus, 15.6 µg/mL (≈ 52.9 µM); in the assay with Geotrichum candidum, 7.81 µg/mL (≈ 26.4 µM); with Aspergillus fumigatus, 7.81 µg/mL (≈ 26.4 µM).
For `O=c1oc2ccccc2cc1-c1csc(-c2cccnc2)n1`, the MIC in the assay with Neisseria gonorrhoeae (RCMB 010076, 24 h) stood at 62.5 µg/mL (≈ 204 µM); in the assay on Enterococcus faecalis (RCMB 010068, 24 h) it was 62.5 µg/mL (≈ 204 µM); with Candida albicans (RCMB 05035, 48 h), 125 µg/mL (≈ 408 µM); in the assay with Staphylococcus aureus, 7.81 µg/mL (≈ 25.5 µM); in the assay on Klebsiella pneumoniae (RCMB 010093, 24 h) it was 7.81 µg/mL (≈ 25.5 µM); in the assay on Talaromyces marneffei (RCMB 01267, 48 h) it was 31.2 µg/mL (≈ 102 µM). Besides, the minimal inhibitory concentration (MIC) in assay [1] turned out to be 3.9 µg/mL (≈ 12.7 µM); in the assay with Bacillus subtilis, 3.9 µg/mL (≈ 12.7 µM); with Aspergillus clavatus it was 15.6 µg/mL (≈ 51 µM); in the assay on Streptococcus pyogenes (RCMB 010015, 24 h), 7.81 µg/mL (≈ 25.5 µM); with Shigella flexneri (RCMB 0100542, 24 h), 1.95 µg/mL (≈ 6.37 µM); with Geotrichum candidum, 15.6 µg/mL (≈ 51 µM). In addition, the MIC stood at 62.5 µg/mL (≈ 204 µM) in the assay with Pseudomonas aeruginosa (RCMB 010043, 24 h); 15.6 µg/mL (≈ 51 µM) in the assay with Proteus vulgaris (RCMB 010085, 24 h); 15.6 µg/mL (≈ 51 µM) in the assay on Aspergillus fumigatus.
